In ChEMBL document CHEMBL4396890, “Synthesis, Biological Evaluation, Structure-Activity Relationship, and Mechanism of Action Studies of Quinoline-Metronidazole Derivatives Against Experimental Visceral Leishmaniasis” (J Med Chem, 2019):
The source made the active and inactive calls. The rule behind the calls is not given here.

Key:
Leishmania donovani [1] = assay: Induction of apoptosis in Leishmania donovani MHOM/IN/80/Dd8 promastigotes assessed as late apoptotic cells at 50 uM measured after 24 hrs by Annexin V-FITC/propidium iodide staining based assay (reference value: 0.46%); format: functional
Leishmania donovani [2] = assay: Induction of apoptosis in Leishmania donovani MHOM/IN/80/Dd8 promastigotes assessed as increase in meta-caspase activity at 50 uM using BOC-GRR-AMC as substrate preincubated for 1 hr followed by substrate addition and measured after 2 hrs in presence of meta-caspase inhibitor antipain by fluorometric assay; format: functional, organism-based
How it was run: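 Log-phase promastigotes were pretreated for 1 h with antipain (1 μM) or zVAD-fmk (100 μM), then exposed to 50 μM compound or 0.1% DMSO. Metacaspase activity in lysates was read with fluorogenic BOC-GRR-AMC and expressed as RFU per mg protein.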

Leishmania donovani [3] = assay: Antileishmanial activity against Leishmania donovani MHOM/IN/80/Dd8 amastigotes harboring luciferase reporter gene infected in mouse J774 cells assessed as stimulation of host immunity by measuring change in IL10 level at 50 uM after 48 hrs by ELISA; format: functional, organism-based
How it was run: (§1)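 Infected J774 macrophages (24 h infection) were treated with 50 μM compound for 48 h. Culture supernatants were assayed by ELISA for TNF-α and IL-12 (Th1) and for TGF-β and IL-10 (Th2), compared with infected untreated cells.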

Leishmania donovani [4] = assay: Induction of reactive oxygen species generation in Leishmania donovani MHOM/IN/80/Dd8 promastigotes at 50 uM measured after 48 hrs by H2DCFDA probe-based flow cytometry (reference value: 7%); format: functional
Leishmania donovani [5] = assay: Induction of mitochondrial potential loss in Leishmania donovani MHOM/IN/80/Dd8 promastigotes at 50 uM by JC1 dye-based flow cytometry; format: functional, organism-based; conditions: TDE = time-dependent effect
How it was run: (§2)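 Exponential-phase promastigotes were incubated with 50 μM compound for 6−48 h, or 0.1% DMSO vehicle. CCCP (50 μM) served as positive control. After JC-1 staining, the red-to-green fluorescence shift was measured by flow cytometry.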

Leishmania donovani [6] = assay: Induction of nitric oxide generation in Leishmania donovani MHOM/IN/80/Dd8 promastigotes assessed as increase in fluorescence at 50 uM measured after 6 hrs by DAF-2DA dye-based flow cytometry relative to control; format: functional
How it was run: (§3)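 Log-phase promastigotes exposed to 50 μM for 6–18 h, vehicle control 0.1% DMSO, then labelled with 40 μM DAF-2DA. Fluorescence (GMFC) read by flow cytometry and expressed as fold change over vehicle. At least 3 independent experiments in duplicate.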

Leishmania donovani [7] = assay: Induction of apoptosis in Leishmania donovani MHOM/IN/80/Dd8 promastigotes assessed as DNA fragmentation at 50 uM after 48 hrs by TUNEL staining-based fluorescence assay; format: functional, organism-based
How it was run: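 Log-phase promastigotes (1 × 10^5) were treated with 50 μM compound or 0.1% DMSO vehicle for 48 h. DNA fragmentation was labelled with an APO-BrdU TUNEL kit with PI counterstain. Cells were imaged by phase-contrast and fluorescence microscopy.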

Leishmania donovani [8] = assay: Induction of apoptosis in Leishmania donovani MHOM/IN/80/Dd8 promastigotes assessed as early apoptotic cells at 50 uM measured after 48 hrs by Annexin V-FITC/propidium iodide staining based assay (reference value: 6.91%); format: functional
Leishmania donovani [9] = assay: Induction of plasma membrane permeabilization in Leishmania donovani MHOM/IN/80/Dd8 promastigotes assessed as non specific pore formation at MIC measured after 4 hrs by sytox green dye based flow cytometry; format: functional, organism-based
Leishmania donovani [10] = assay: Induction of mitochondrial potential loss in Leishmania donovani MHOM/IN/80/Dd8 promastigotes assessed as shift in red to green fluorescence at 50 uM after 12 hrs by JC1 dye-based flow cytometry (reference value: 7.37%); format: functional; how it was run: as §2
[11] = Tmax in BALB/c mouse at 50 mg/kg, po administered via gavage by LC-MS/MS analysis; format: ADME, organism-based; conditions: in vivo
[12] = AUC (0 to infinity) in BALB/c mouse at 50 mg/kg, po administered via gavage by LC-MS/MS analysis; format: ADME, organism-based; design: dose 50 mg/kg, time infinity, route oral; conditions: in vivo
Leishmania donovani [13] = assay: Induction of apoptosis in Leishmania donovani MHOM/IN/80/Dd8 promastigotes assessed as late apoptotic cells at 50 uM measured after 48 hrs by Annexin V-FITC/propidium iodide staining based assay (reference value: 0.02%); format: functional
Leishmania donovani [14] = assay: Induction of apoptosis in Leishmania donovani MHOM/IN/80/Dd8 promastigotes assessed as increase in meta-caspase activity at 50 uM using BOC-GRR-AMC as substrate preincubated for 1 hr followed by substrate addition and measured after 2 hrs by fluorometric assay relative to control; format: functional
How it was run: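 Log-phase promastigotes treated with 50 μM for 24 and 48 h, with or without 1 h pretreatment with antipain (1 μM) or zVAD-fmk (100 μM). Vehicle control was 0.1% DMSO. Metacaspase activity in cell lysates measured with fluorogenic BOC-GRR-AMC, given as relative fluorescence units per mg protein.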

Leishmania donovani [15] = assay: Induction of mitochondrial membrane disruption in Leishmania donovani MHOM/IN/80/Dd8 promastigotes assessed as increase in cytochrome c release from mitochondria to cytosol at 50 uM measured after 6 to 48 hrs by immunoblot analysis; format: functional, organism-based
How it was run: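 Promastigotes were treated with 50 μM compound for 6−48 h, or 0.1% DMSO for 48 h. Mitochondrial and cytosolic fractions were immunoblotted for cytochrome c, with COX-IV and β-tubulin as fraction loading controls.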

Leishmania donovani [16] = assay: Induction of nitric oxide generation in Leishmania donovani MHOM/IN/80/Dd8 promastigotes assessed as increase in fluorescence at 50 uM measured after 12 hrs by DAF-2DA dye-based flow cytometry relative to control; format: functional; how it was run: as §3
Leishmania donovani [17] = assay: Induction of mitochondrial membrane disruption in Leishmania donovani MHOM/IN/80/Dd8 promastigotes assessed as reduction in intracellular ATP level at 50 uM measured after 6 to 48 hrs by luciferase-based assay relative to control; format: functional
How it was run: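 Promastigotes were incubated with 0.1% DMSO or 50 μM compound for 6−48 h. Cytosolic ATP was quantified by bioluminescence assay. At least 3 independent experiments in duplicate.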

Leishmania donovani [18] = assay: Antileishmanial activity against Leishmania donovani MHOM/IN/80/Dd8 amastigotes harboring luciferase reporter gene infected in mouse J774 cells assessed as stimulation of host immunity by measuring change in IL12 level at 50 uM after 48 hrs by ELISA; format: functional, organism-based; how it was run: as §1
Leishmania donovani [19] = assay: Antileishmanial activity against Leishmania donovani MHOM/IN/80/Dd8 promastigotes infected in BALB/c mouse assessed as reduction in parasite load in spleen at 25 mg/kg, ip administered once daily for 5 days measured 7 days post dose by giemsa staining-based assay relative to control; format: functional; design: scale not given: the % may be the effect or the level left
How it was run: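 Hamster-passaged strain was transformed to promastigotes. Stationary-phase cells (2 × 10^7 in 0.2 mL PBS) were injected into the tail vein of BALB/c mice. From day 15 post-infection, mice received compound ip in 8% DMSO in PBS for 5 consecutive days, 5 mice per group. Mice were killed day 7 post-treatment. Liver and spleen burden was read from Giemsa-stained stamp smears as LDU.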

Leishmania donovani [20] = assay: Induction of apoptosis in Leishmania donovani MHOM/IN/80/Dd8 promastigotes assessed as late apoptotic cells at 50 uM measured after 48 hrs by Annexin V-FITC/propidium iodide staining based assay (reference value: 0.46%); format: functional
[21] = AUC (0 to 48 hrs) in BALB/c mouse at 50 mg/kg, po administered via gavage by LC-MS/MS analysis; format: ADME, organism-based; design: time < 48 hr, dose 50 mg/kg, route oral; conditions: in vivo

SMILES: Cc1cc(-c2ccc(OCCn3c([N+](=O)[O-])cnc3C)cc2)nc2ccccc12
- Activity (Leishmania donovani [1]): 48.14%
- inhibition (Leishmania donovani [2]): inactive
- Activity (Leishmania donovani [3]): inactive
- Activity (Leishmania donovani [4]): 58.2%
- Activity (Leishmania donovani [5]): Tde
- fold change (FC) (Leishmania donovani [6]): 1.75
- Activity (Leishmania donovani [7]): Active
- Activity (Leishmania donovani [8]): 18.07%
- Activity (Leishmania donovani [9]): inactive
- Activity (Leishmania donovani [10]): 33.15%
- Tmax [11]: 45 min
- AUC(0-inf) [12]: 18200 ng·h/mL
- Activity (Leishmania donovani [13]): 0.41%
- fold change (FC) (Leishmania donovani [14]): 3.8
- Activity (Leishmania donovani [15]): Active
- fold change (FC) (Leishmania donovani [16]): 3.6
- Imax (Leishmania donovani [17]): >67%
- Activity (Leishmania donovani [18]): inactive
- Activity (Leishmania donovani [19]): >62%
- Activity (Leishmania donovani [20]): 44.11%
- AUC(0-t) at 48 h [21]: 18200 ng·h/mL
